Source: publication PMC6177216 (Journal of controlled release : official journal of the …, 2018)
Where two headings read alike, the source gives them in different places. One block for each molecule: values may come before it.

Columns and labels:
GCS mRNA [1] = test: GCS mRNA expression by real-time PCR in 4T1.2 cells; type: cell-based, mouse; conditions: 48 h; for effect on GCS mRNA expression: various concentrations
[2] = test system: 4T1.2 mouse breast cancer cells; test: MTT cytotoxicity assay in 4T1.2 cells; type: cell-based
GCS mRNA [3] = test: GCS mRNA expression by real-time PCR in MCF-7 cells; type: cell-based, human; conditions: 48 h; for effect on GCS mRNA expression: various concentrations
[4] = test system: PC-3 human prostate cancer cells; test: MTT cytotoxicity assay in PC-3 cells; type: cell-based
Summary of the method: (§1)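 Cells seeded at 5×10³ (MCF-7) or 3×10³ (PC-3) per well and grown 24 h in DMEM with 10% FBS and 1% streptomycin/penicillin. They were then exposed for 48 h to various concentrations of test compound alone or combined with another anticancer agent. Viability was read by MTT. IC50 came from fitting an inhibitory normalised dose-response model with variable slope.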

[5] = test system: MCF-7 human breast cancer cells; test: MTT cytotoxicity assay in MCF-7 cells; type: cell-based; conditions: for inhibition of cell proliferation (in words): MTT
Summary of the method: as §1

ceramides in 4T1.2 cells = test: Ceramide levels by LC/MS in 4T1.2 cells; type: cell-based, mouse; conditions: PPMP 1.7 μM and/or DOX 100 nM, 48 h
Summary of the method: (§2)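 Cells seeded at 2×10⁴ (4T1.2) or 6×10⁴ (MCF-7) per well in DMEM with 10% FBS and 1% penicillin-streptomycin for 24 h. Medium was then replaced with 2% FBS medium containing test compound, free or micellar. After 48 h, cells were washed with ice-cold D-PBS and lysed in 0.2% SDS, with an aliquot kept for protein assay. Lipids were resuspended in ACN/IPA/H₂O (1:1:1) and analysed by HPLC-ESI-MS/MS. Peak areas were quantified against C6-ceramide internal standard and normalised to protein.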

ceramides in MCF-7 cells = test: Ceramide levels by LC/MS in MCF-7 cells; type: cell-based, human; conditions: PPMP 1.7 μM and/or DOX 100 nM, 48 h
Summary of the method: as §2

[6] = Plasma pharmacokinetics of DOX; type: in vivo, tumor-free female CD1 mice; conditions: DOX in plasma; i.v. 5 mg/kg DOX; CD1 mice
[7] = In vitro DOX release by dialysis in DPBS; type: physicochemical; conditions: DOX 0.5 mg/mL
Summary of the method: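 Dialysis release was run alongside free drug and drug loaded in a pharmacologically inert copolymer micelle as comparators. Cumulative release was followed from 0 to 72 h in triplicate.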

SMILES: CC(=O)O[C@H]1C(=O)[C@@]2(C)[C@H]([C@H](OC(=O)c3ccccc3)[C@]3(O)C[C@H](OC(=O)[C@H](O)[C@@H](NC(=O)c4ccccc4)c4ccccc4)C(C)=C1C3(C)C)[C@]1(OC(C)=O)CO[C@@H]1C[C@@H]2O [PTX, paclitaxel]
effect on GCS mRNA expression (GCS mRNA [1]): not in 4T1.2 cells | IC50 ([2]; Mus musculus, 4T1.2, 48 h, read-out: D502, IC50 of drug 2 in single treatment): 0.108 ± 0.0181 µg/mL | effect on GCS mRNA expression (GCS mRNA [3]): significant induction | IC50 ([4]; Homo sapiens, PC-3, 48 h, read-out: D502, IC50 of drug 2 in single treatment): 0.0043 ± 0.0002 µg/mL | IC50 ([5]; Homo sapiens, MCF7, 48 h, read-out: D502, IC50 of drug 2 in single treatment): 7.14 ± 1.87 µg/mL

SMILES: CCCCCCCCCCCCC/C=C/[C@@H](O)[C@H](CO)NC(=O)CCCCC [C6-ceramide]
effect on GCS mRNA expression (GCS mRNA [1]): similarly observed | IC50 ([2]; read-out: D502, IC50 of drug 2 in single treatment, 4T1.2, 48 h): 2.8 ± 0.2 µM | increase of GCS mRNA expression level (GCS mRNA [3]; C6-ceramide 2 μM): 6.5 fold | effect on GCS mRNA expression (GCS mRNA [3]): significant increases | IC50 ([4]; read-out: D502, IC50 of drug 2 in single treatment, PC-3, 48 h): 1.6 ± 0.1 µM | IC50 ([5]; read-out: D502, IC50 of drug 2 in single treatment, MCF-7, 48 h): 6.2 ± 0.2 µM

SMILES: CCCCCCCCCCCCCCCC(=O)NC(CN1CCOCC1)C(O)c1ccccc1 (centres unmarked) [PPMP, 1-phenyl-2-palmitoylamino-3-morpholino-1-propanol]
effect on amount of C16 ceramide (ceramides in 4T1.2 cells): modest increase | effect on DOX-induced upregulation of GCS mRNA expression (GCS mRNA [1]; PPMP 1.7 μM, DOX 100 nM): effective in inhibiting | effect on basal level of GCS mRNA (GCS mRNA [1]; PPMP concentration 1.7 μM): significant decreases | cytotoxicity / inhibition of proliferation (in words) ([2]; 4T1.2, 48 h, MTT): inhibited the proliferation | IC50 ([2]; Mus musculus, 4T1.2, 48 h, read-out: D501, IC50 of PPMP in single treatment): 2.2 ± 0.1 µM | effect on DOX-induced upregulation of GCS mRNA expression (GCS mRNA [3]; PPMP 1.7 μM, DOX 100 nM): effective in inhibiting | effect on basal level of GCS mRNA (GCS mRNA [3]; PPMP concentration 1.7 μM): significant decreases | IC50 ([4]; Homo sapiens, PC-3, 48 h, read-out: D501, IC50 of PPMP in single treatment): 3.4 ± 0.1 µM | IC50 ([5]; Homo sapiens, MCF7, 48 h, read-out: D501, IC50 of PPMP in single treatment): 5.7 ± 0.4 µM | inhibition of cell proliferation (in words) ([5]; MCF-7, 48 h): concentration-dependent inhibition | effect on amount of C16 ceramide (ceramides in MCF-7 cells): modest increase

AUC0−∞ [6]: 9200 ng·h/mL | CL [6]: 10.87 µL/h | Cmax [6]: 4410 µg/mL | T1/2 [6]: 3.35 h | Vd [6]: 52.49 µL | DOX released ([7]; in 2 h): Forty eight | DOX released ([7]; within 12 h): around 83%
SMILES: COc1cccc2c1C(=O)c1c(O)c3c(c(O)c1C2=O)C[C@@](O)(C(=O)CO)C[C@@H]3O[C@H]1C[C@H](N)[C@H](O)[C@H](C)O1 [DOX, Doxorubicin]
effect on amount of C16 ceramide (ceramides in 4T1.2 cells): significantly induced | effect on GCS mRNA expression (GCS mRNA [1]): similarly observed | increase of GCS mRNA expression level (GCS mRNA [3]; DOX 200 nM): 4.2 fold | effect on GCS mRNA expression (GCS mRNA [3]): significant increases | inhibition of cell proliferation (in words) ([5]; MCF-7, 48 h): concentration-dependent inhibition | effect on amount of C16 ceramide (ceramides in MCF-7 cells): significantly induced
